This note sets out measurements from ChEMBL document CHEMBL3813596, “Conformational Constraint of the Glycerol Moiety of Lysophosphatidylserine Affords Compounds with Receptor Subtype Selectivity” (J Med Chem, 2016).

The target in test [1] is Probable G-protein coupled receptor 34 (Mus musculus) (UniProt Q9R1K6). Description: (§1) Agonist activity at mouse GPR34 expressed in HEK293A cells cotransfected with chimeric Galphaq/il after 1.5 hrs by alkaline phosphatase tagged-TGFalpha shedding assay. Particulars: HEK293-A. Format: cell-based.
In test [2] the target is Probable G-protein coupled receptor 34 (Mus musculus, UniProt Q9R1K6). Described as §1. Format: cell-based, HEK293-A.
Test [3] deals with Putative P2Y purinoceptor 10 (Mus musculus) (UniProt Q8BFU7). Description: (§2) Agonist activity at mouse P2Y10 receptor expressed in HEK293A cells after 1.5 hrs by alkaline phosphatase tagged-TGFalpha shedding assay. Format: cell-based. The note with it: HEK293-A. Summed up: (§3)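 Transient transfection of HEK293 cells with AP-TGFα plus the mouse receptor. For GPR34, HEK293A cells also got a chimeric Gαq/i1 subunit; P2Y10 was run in HEK293A and GPR174 in HEK293FT. Cells were seeded 24 h post-transfection in 5 mM HEPES (pH 7.4) HBSS onto serial 3.2-fold compound dilutions (top final 32 μM or lower, limited by mock-cell signal). Ki16425 was present, and incubation ran 1.5 h.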

For test [4], the target named is Putative P2Y purinoceptor 10 (Mus musculus, UniProt Q8BFU7). The test is described as §2. Format: cell-based, HEK293-A. Summed up: as §3
The target in test [5] is Probable G-protein coupled receptor 34 (Mus musculus) (UniProt Q9R1K6). Description: Intrinsic activity at mouse GPR34 expressed in HEK293A cells cotransfected with chimeric Galphaq/il after 1.5 hrs by alkaline phosphatase tagged-TGFalpha shedding assay relative to O-(Hydroxy(((2R,3R)-2-(((3-(2-((3-phenoxybenzyl)oxy)phenyl)-propanoyl)oxy)methyl)tetrahydro-2H-pyran-3-yl)oxy)phosphoryl)-L-serine. Format: cell-based. Particulars: HEK293-A. Summed up:
(§4)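 It is a dimensionless estimate of agonist activity. The GPR34 assay used HEK293A cells with chimeric Gαq/i1 and a 1.5 h incubation; the P2Y10 assay used HEK293A cells.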

In test [6] the target is Putative P2Y purinoceptor 10 (Mus musculus) (UniProt Q8BFU7). Description: Intrinsic activity at mouse P2Y10 receptor expressed in HEK293A cells after 1.5 hrs by alkaline phosphatase tagged-TGFalpha shedding assay relative to diF-C3-ph-o-O-C11. Particulars: HEK293-A. Format: cell-based. Summed up:
as §4

For test [7], the target named is Probable G-protein coupled receptor 174 (Mus musculus) (UniProt Q3U507). In words: Agonist activity at mouse GPR174 expressed in HEK293FT cells after 1.5 hrs by alkaline phosphatase tagged-TGFalpha shedding assay. Format: cell-based. Summed up: as §3

The structures appear in SMILES notation. Active and inactive are the calls of the source. The rule behind the calls is not given here.

Chain of Putative P2Y purinoceptor 10 (Mus musculus) (Q8BFU7 whole entry): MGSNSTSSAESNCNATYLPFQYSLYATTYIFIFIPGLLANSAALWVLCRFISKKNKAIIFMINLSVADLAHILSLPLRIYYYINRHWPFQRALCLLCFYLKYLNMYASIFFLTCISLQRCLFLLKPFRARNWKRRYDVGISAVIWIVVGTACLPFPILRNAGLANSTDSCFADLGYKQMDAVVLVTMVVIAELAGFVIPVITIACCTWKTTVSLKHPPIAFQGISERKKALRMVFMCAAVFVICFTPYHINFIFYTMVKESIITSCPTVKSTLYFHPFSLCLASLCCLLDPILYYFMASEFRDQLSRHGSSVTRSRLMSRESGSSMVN
Chain of Putative P2Y purinoceptor 10 (Q8BFU7 whole entry): as above
Chain of Probable G-protein coupled receptor 174 (Mus musculus) (Q3U507 whole entry): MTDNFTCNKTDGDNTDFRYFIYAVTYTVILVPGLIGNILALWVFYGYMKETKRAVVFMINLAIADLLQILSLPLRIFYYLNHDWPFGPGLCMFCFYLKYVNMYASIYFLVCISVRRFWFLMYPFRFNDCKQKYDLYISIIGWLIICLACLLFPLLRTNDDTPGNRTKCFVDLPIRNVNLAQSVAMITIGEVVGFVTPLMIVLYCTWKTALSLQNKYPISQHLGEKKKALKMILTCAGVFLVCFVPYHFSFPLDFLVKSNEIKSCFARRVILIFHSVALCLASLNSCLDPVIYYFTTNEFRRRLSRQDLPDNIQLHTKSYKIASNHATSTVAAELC
Chain of Probable G-protein coupled receptor 34 (Mus musculus) (Q9R1K6 whole entry): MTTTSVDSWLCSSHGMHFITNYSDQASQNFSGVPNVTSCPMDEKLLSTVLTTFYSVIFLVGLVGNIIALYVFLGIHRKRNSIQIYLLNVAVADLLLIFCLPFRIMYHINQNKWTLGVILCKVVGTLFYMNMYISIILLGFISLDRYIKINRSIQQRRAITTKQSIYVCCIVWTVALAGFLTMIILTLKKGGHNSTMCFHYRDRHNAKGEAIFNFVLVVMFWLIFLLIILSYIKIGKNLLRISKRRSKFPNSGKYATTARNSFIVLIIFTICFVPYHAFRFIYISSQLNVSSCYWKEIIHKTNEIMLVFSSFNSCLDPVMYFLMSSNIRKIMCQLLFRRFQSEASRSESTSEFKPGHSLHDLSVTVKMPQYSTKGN
Chain of Probable G-protein coupled receptor 34 (Q9R1K6 whole entry): as above

As a reminder, the Emax is the size of the effect at its maximum, as opposed to the concentration needed. Usually EC50 stands for the concentration that produces a half-maximal response. For `CCCCCCCCCCCOc1ccccc1CCC(=O)O[C@H]1C=CCO[C@@H]1COP(=O)(O)OCC(N)C(=O)O` (single isomer, unassigned), the Emax entry in test [1] and in test [3] was “inactive” each time. For the same molecule, in test [1], the pEC50 entry is “inactive”. Besides, the EC50 entry is “Not Active” in test [2] (hek293-a) and more than 1000 nM in test [4] (read-out: EC50). Besides, the Intrinsic activity result in test [5] and in test [6] was “inactive” in each case.

`N[C@@H](COP(=O)(O)OC[C@H]1OCC=C[C@H]1OC(=O)CCc1ccccc1OCc1cccc(Oc2ccccc2)c1)C(=O)O`: the Emax in test [1] stood at 16.5%. The values for the EC50 in test [2] (read-out: EC50) and in test [4] (read-out: EC50) were 180 nM and more than 1000 nM, respectively. In test [3], the Emax entry is “inactive”. The molecule also came in with an Intrinsic activity in test [5] of 0.86. The Intrinsic activity entry in test [6] was “inactive”.

Regarding `N[C@@H](COP(=O)(O)O[C@@H]1C=CCO[C@@H]1COC(=O)CCc1ccccc1OCc1cccc(Oc2ccccc2)c1)C(=O)O`, in test [1], the Emax was 12.4%. The EC50 in test [2] (read-out: EC50) was 600 nM; in test [4] (read-out: EC50), more than 1000 nM. Further, the Emax result in test [3] is “inactive”. The Intrinsic activity in test [5] is 0.2. The Intrinsic activity result in test [6] was “inactive”.

`CCCCCCCC/C=C\CCCCCCCC(=O)OC[C@@H]1OCCC[C@H]1OP(=O)(O)OC[C@@H](N)C(=O)O` (single isomer, unassigned) yielded an Emax in test [1] of 8.7%. Moreover, the EC50 in test [2] (read-out: EC50) is 100 nM; in test [4] (read-out: EC50), 450 nM. In test [5], this molecule displayed an Intrinsic activity of 1.03. Further, the outcome in test [7] was inactive.

As for `CCCCCCCC/C=C\CCCCCCCC(=O)OC[C@@H]1OCC=C[C@H]1OP(=O)(O)OC[C@@H](N)C(=O)O` (single isomer, unassigned), the Emax result in test [1] is “inactive”. The figures for the EC50 in test [2] (read-out: EC50) and in test [4] (read-out: EC50) were more than 1000 nM and 450 nM, respectively. Besides, the Emax in test [3] stood at 11.5%. Also, the Intrinsic activity result in test [5] was “inactive”. Further, the Intrinsic activity in test [6] amounted to 0.004.

As to `N[C@@H](COP(=O)(O)OC[C@H]1OCCC[C@H]1OC(=O)CCc1ccc(OCc2cccc(Oc3ccccc3)c2)cc1)C(=O)O`, the Emax entry in test [1] and in test [3] was “inactive” each time. Also, the EC50 in test [2] (read-out: EC50) and in test [4] (read-out: EC50) was more than 1000 nM in each case. Besides, the Intrinsic activity result in test [5] and in test [6] was “inactive” throughout.

For the molecule `N[C@@H](COP(=O)(O)OC[C@H]1OCC=C[C@@H]1OC(=O)CCc1ccccc1OCc1cccc(Oc2ccccc2)c1)C(=O)O`, the Emax entry in test [1] and in test [3] was “inactive” in each case. Further, the EC50 in test [2] (read-out: EC50) and in test [4] (read-out: EC50) was more than 1000 nM each time. Also, the Intrinsic activity result in test [5] and in test [6] was “inactive” in each case.

Regarding `CCCCCCCC/C=C\CCCCCCCC(=O)O[C@H]1CCCO[C@@H]1COP(=O)(O)OC[C@H](N)C(=O)O`, the EC50 result in test [2] (hek293-a) and in test [4] (hek293-a) was “Not Active” throughout. Besides, the result in test [7] was inactive.

In the case of `CCCCCCCC/C=C\CCCCCCCC(=O)OC[C@@H]1OCCC[C@@H]1OP(=O)(O)OC[C@@H](N)C(=O)O` (single isomer, unassigned), the Emax in test [1] is 11.1%. In addition, the values for the EC50 in test [2] (read-out: EC50) and in test [4] (hek293-a) were 210 nM and “Not Active”, respectively. Further, the Intrinsic activity in test [5] was 0.53. For the same molecule, the outcome in test [7] was inactive.

For the molecule `CCCCCCCCCCCOc1ccccc1CCC(=O)O[C@@H]1C=CCO[C@@H]1COP(=O)(O)OCC(N)C(=O)O` (single isomer, unassigned), the Emax entry in test [1] and in test [3] was “inactive” in each case. Moreover, the EC50 in test [2] (read-out: EC50) and in test [4] (read-out: EC50) was more than 1000 nM in each case. The Intrinsic activity result in test [5] and in test [6] was “inactive” each time.

As to `CCCCCCCCCCCOc1ccccc1CCC(=O)O[C@@H]1CCCO[C@@H]1COP(=O)(O)OCC(N)C(=O)O` (single isomer, unassigned), the Emax result in test [1] and in test [3] was “inactive” throughout. Further, the EC50 in test [2] (read-out: EC50) and in test [4] (read-out: EC50) was more than 1000 nM in each case. For the same molecule, the Intrinsic activity entry in test [5] and in test [6] was “inactive” throughout. The result in test [7] was inactive.

On to `CCCCCCCC/C=C\CCCCCCCC(=O)O[C@H]1C=CCO[C@@H]1COP(=O)(O)OC[C@H](N)C(=O)O`, for which the figures for the EC50 result in test [2] (hek293-a) and in test [4] (read-out: EC50) were “Not Active” and more than 1000 nM, respectively. Moreover, in test [3], the Emax entry is “inactive”. In addition, the Intrinsic activity entry in test [6] is “inactive”.

On to `N[C@@H](COP(=O)(O)O[C@H]1CCCO[C@@H]1COC(=O)CCc1ccccc1OCc1cccc(Oc2ccccc2)c1)C(=O)O`, for which the Emax in test [1] was 9.8%. In addition, the EC50 is 340 nM in test [2] (read-out: EC50) and more than 1000 nM in test [4] (read-out: EC50). Further, in test [3], the Emax result was “inactive”. Moreover, the Intrinsic activity in test [5] stood at 0.24. The Intrinsic activity result in test [6] is “inactive”. Also, in test [7], the result was inactive.

In the case of `CCCCCCCC/C=C\CCCCCCCC(=O)O[C@@H]1C=CCO[C@@H]1COP(=O)(O)OC[C@H](N)C(=O)O`, the figures for the EC50 in test [2] (read-out: EC50) and in test [4] (read-out: EC50) were 560 nM and more than 1000 nM, respectively. In test [3], the Emax result was “inactive”. Further, in test [6], the Intrinsic activity result is “inactive”.

Regarding `CCCCCCCC/C=C\CCCCCCCC(=O)OC[C@@H]1OCC=C[C@@H]1OP(=O)(O)OC[C@@H](N)C(=O)O` (single isomer, unassigned), the Emax result in test [1] and in test [3] was “inactive” in each case. Further, the EC50 in test [2] (read-out: EC50) and in test [4] (read-out: EC50) was more than 1000 nM in each case. The Intrinsic activity entry in test [5] and in test [6] was “inactive” throughout.

Consider `N[C@@H](COP(=O)(O)O[C@@H]1CCCO[C@@H]1COC(=O)CCc1cccc(OCc2cccc(Oc3ccccc3)c2)c1)C(=O)O`, for which the Emax entry in test [1] and in test [3] was “inactive” throughout. Further, the EC50 in test [2] (read-out: EC50) and in test [4] (read-out: EC50) was more than 1000 nM in each case. For the same molecule, the Intrinsic activity result in test [5] and in test [6] was “inactive” throughout.

Regarding `N[C@@H](COP(=O)(O)O[C@@H]1CCCO[C@@H]1COC(=O)CCc1ccc(OCc2cccc(Oc3ccccc3)c2)cc1)C(=O)O`, the EC50 entry in test [2] (hek293-a) is “Not Active”; in test [4] (read-out: EC50) it was more than 1000 nM. Also, the Emax entry in test [3] is “inactive”. The Intrinsic activity entry in test [6] is “inactive”.

In the case of `N[C@@H](COP(=O)(O)O[C@H]1C=CCO[C@@H]1COC(=O)CCc1ccccc1OCc1cccc(Oc2ccccc2)c1)C(=O)O`, the Emax was 11.7% in test [1] and 11.5% in test [3]. Moreover, the EC50 came to 460 nM in test [2] (read-out: EC50) and 330 nM in test [4] (read-out: EC50). Further, the Intrinsic activity in test [5] was 0.25; in test [6] it was 0.0053.

`N[C@@H](COP(=O)(O)OC[C@H]1OCCC[C@H]1OC(=O)CCc1cccc(OCc2cccc(Oc3ccccc3)c2)c1)C(=O)O`: the results for the EC50 entry in test [2] (hek293-a) and in test [4] (read-out: EC50) were “Not Active” and more than 1000 nM, respectively. Moreover, the Emax result in test [3] was “inactive”. The Intrinsic activity result in test [6] was “inactive”.

As for `CCCCCCCC/C=C\CCCCCCCC(=O)O[C@@H]1CCCO[C@@H]1COP(=O)(O)OC[C@H](N)C(=O)O`, the EC50 in test [2] (read-out: EC50) and in test [4] (read-out: EC50) was more than 1000 nM in each case. Besides, the result in test [7] was inactive.
